Results as given in ChEMBL document CHEMBL4184169, “Structure-activity relationships and docking studies of synthetic 2-arylindole derivatives determined with aromatase and quinone reductase 1” (Bioorg Med Chem Lett, 2017).

Columns and labels:
Aromatase [1] = target: T1, Aromatase (Homo sapiens, UniProt P11511); test: Inhibition of CYP19A1 (unknown origin) at 50 uM preincubated with NADPH followed by DBF substrate addition after 30 mins by fluorescence based assay relative to control
T1 sequence (P11511 whole entry): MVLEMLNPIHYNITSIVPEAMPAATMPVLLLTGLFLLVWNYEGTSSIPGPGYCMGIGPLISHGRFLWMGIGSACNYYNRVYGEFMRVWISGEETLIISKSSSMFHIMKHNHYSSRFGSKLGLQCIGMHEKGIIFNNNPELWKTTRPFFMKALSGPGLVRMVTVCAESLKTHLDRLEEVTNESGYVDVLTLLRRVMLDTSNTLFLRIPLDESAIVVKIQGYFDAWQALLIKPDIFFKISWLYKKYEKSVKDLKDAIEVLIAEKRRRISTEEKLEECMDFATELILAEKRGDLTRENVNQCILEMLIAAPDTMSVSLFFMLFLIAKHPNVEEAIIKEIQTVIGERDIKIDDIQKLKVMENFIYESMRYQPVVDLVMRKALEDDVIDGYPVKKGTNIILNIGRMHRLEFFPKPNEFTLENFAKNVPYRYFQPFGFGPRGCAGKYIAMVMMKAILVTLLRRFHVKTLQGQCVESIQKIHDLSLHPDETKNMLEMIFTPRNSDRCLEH
In short: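 Aromatase inhibition was screened at 50 μM test concentration. Activity is expressed as percent inhibition relative to vehicle-treated controls.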

[2] = target: NAD(P)H dehydrogenase [quinone] 1 (Mus musculus) (UniProt Q64669); test: Induction of QR1 activity in mouse Hepa-1c1c7 cells assessed as induction ratio at 50 uM after 48 hrs by MTT assay relative to control; type: cell-based
Chain of NAD(P)H dehydrogenase [quinone] 1 (Mus musculus) (Q64669 whole entry): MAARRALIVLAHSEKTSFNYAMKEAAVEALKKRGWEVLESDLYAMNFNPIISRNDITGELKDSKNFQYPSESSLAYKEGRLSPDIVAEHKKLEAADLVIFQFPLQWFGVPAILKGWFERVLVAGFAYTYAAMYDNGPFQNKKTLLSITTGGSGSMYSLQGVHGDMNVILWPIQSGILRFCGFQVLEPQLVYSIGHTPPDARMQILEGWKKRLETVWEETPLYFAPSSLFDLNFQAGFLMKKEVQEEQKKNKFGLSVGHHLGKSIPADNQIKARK
In short: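 QR1 induction is reported as the induction ratio, meaning activity relative to control, measured at a test concentration of 50 μM.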

[3] = target: NAD(P)H dehydrogenase [quinone] 1 (Mus musculus) (UniProt Q64669); test: Induction of QR1 activity in mouse Hepa-1c1c7 cells assessed as drug concentration required to double enzyme activity after 48 hrs by MTT assay; type: cell-based
In short: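 CD is the concentration that doubles QR1 activity. It was determined only for compounds whose induction ratio at 50 μM exceeded 2.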

Aromatase [4] = target: T1, Aromatase; test: Inhibition of CYP19A1 (unknown origin) preincubated with NADPH followed by DBF substrate addition after 30 mins by fluorescence based assay

inhibition at 50 µM (Aromatase [1]) [%] | Ratio [2] | CD [3] [µM] | IC50 (Aromatase [4]) [µM] | Structure (SMILES)
24.7 | 1.3 | – | – | CO/N=C/c1c(-c2ccccc2)[nH]c2ccccc12
49 | 1.8 | – | – | c1ccc(C2Cc3ccccc3N2)cc1 (stereo not drawn)
1.86 | 2.48 | 29.1 | – | FC(F)(F)Oc1ccc(-c2cc3ccccc3[nH]2)cc1
71.5 | 0.78 | – | 6.87 | Cc1ccccc1-c1cc2cc([N+](=O)[O-])ccc2[nH]1
58.1 | 5.5 | 6.76 | 39.7 | Brc1ccc2[nH]c(-c3ccccc3)cc2c1
20 | 4.4 | 2.1 | – | Cn1c(-c2ccc(Cl)c(Cl)c2)cc2ccccc21
20.2 | 1.9 | – | – | COCn1c(-c2ccccc2)cc2ccccc21
40.4 | 3.1 | 11.7 | – | O/N=C/c1c(-c2ccccc2)[nH]c2ccccc12
82.3 | 1.06 | – | 3.34 | N#Cc1ccc2[nH]c(-c3ccccc3)cc2c1
0 | 0.78 | – | – | CCCCCc1ccc(-c2cc3ccccc3[nH]2)cc1
13.6 | 4.25 | 6.8 | – | Clc1ccc2cc(-c3ccccc3)[nH]c2c1
77 | 0.89 | – | 3.88 | Cn1c(-c2ccccc2)cc2cc([N+](=O)[O-])ccc21
21.5 | 1.4 | – | – | Clc1ccccc1-c1cc2ccccc2[nH]1
27.8 | – | – | – | c1ccc(-c2cc3ccccc3[nH]2)cc1 [2-PHENYL-1H-INDOLE]
41.4 | 0.72 | – | – | Nc1ccc2[nH]c(-c3ccccc3)cc2c1
9.18 | 3.75 | 1.12 | – | COc1cc(OC)cc(-c2cc3ccccc3[nH]2)c1
22.6 | 0.57 | – | – | Clc1ccc(-c2cc3ccccc3[nH]2)cc1Cl
9.33 | 5.2 | 6.4 | – | Cc1ccc(-c2cc3ccccc3[nH]2)cc1
0 | 0.37 | – | – | c1ccc(Cn2c(-c3ccccc3)cc3ccccc32)cc1
27.1 | 0.54 | – | – | Cc1ccccc1-c1cc2ccccc2[nH]1
48.4 | 1.3 | – | – | COc1cccc(-c2cc3ccccc3[nH]2)c1
21.8 | 2.73 | 17.8 | – | Fc1ccc(-c2cc3ccccc3[nH]2)cc1
46.2 | 0.56 | – | – | Nc1ccc(-c2cc3ccccc3[nH]2)cc1
0 | 1.21 | – | – | CN(C)c1ccc(-c2cc3ccccc3[nH]2)cc1

inhibition at 50 µM (Aromatase [1]) [%] | Ratio [2] | CD [3] [µM] | IC50 (Aromatase [4]) [µM] | Structure (SMILES)
21.4 | 4.9 | 10.3 | – | Nc1ccc2[nH]c(-c3ccc(Cl)c(Cl)c3)cc2c1
9.27 | 1.48 | – | – | Nc1ccccc1C#Cc1cc(F)cc(F)c1
11.9 | 1 | – | – | CC(C)(C)OC(=O)n1c(-c2ccccc2)cc2ccccc21
0.07 | 0.74 | – | – | COc1ccc2ccc(-c3cc4ccccc4[nH]3)cc2c1
24.1 | 5.2 | 2.17 | – | Clc1cccc(-c2cc3ccccc3[nH]2)c1
27.9 | 1.7 | – | – | O=[N+]([O-])c1ccc2[nH]c(-c3cccnc3)cc2c1
34 | 1.56 | – | – | Cn1c(-c2ccc(Cl)c(Cl)c2)cc2cc([N+](=O)[O-])ccc21
11 | 0.58 | – | – | Fc1cc(F)cc(-c2cc3ccccc3[nH]2)c1
32.4 | 1 | – | – | Cc1ccc2cc(-c3ccccc3)[nH]c2c1
93.7 | 2.1 | 31.2 | 11.5 | N#Cc1ccc2[nH]c(-c3cccnc3)cc2c1
23.2 | 0.5 | – | – | C(=N\OCc1ccccc1)/c1c(-c2ccccc2)[nH]c2ccccc12
77.7 | 3.92 | 5.76 | 9 | O=[N+]([O-])c1ccc2[nH]c(-c3ccccc3)cc2c1
22 | 0.67 | – | – | c1ccc2[nH]c(-c3ccsc3)cc2c1
26.3 | 0.87 | – | – | C#CCn1c(-c2ccccc2)cc2ccccc21
26.7 | 2.7 | 18.4 | – | Nc1cccc(-c2cc3ccccc3[nH]2)c1
15.8 | – | 2.75 | – | Clc1ccc(-c2cc3ccccc3[nH]2)cc1
0 | 0.5 | – | – | Cn1c(-c2ccccc2)cc2ccccc21
0 | 1.56 | – | – | COc1ccc(-c2cc3ccccc3[nH]2)cc1
70.5 | 5.1 | 5.5 | 22.8 | Clc1ccc2[nH]c(-c3ccccc3)cc2c1
81.5 | 1.14 | – | 3.05 | c1cncc(-c2cc3ccccc3[nH]2)c1
7.59 | 1.07 | – | – | O=[N+]([O-])c1ccc2[nH]c(-c3ccc(Cl)c(Cl)c3)cc2c1
4.8 | 2.8 | 5.1 | – | Brc1ccc(-c2cc3ccccc3[nH]2)cc1
42 | 2.14 | 46.7 | – | Cn1c(-c2ccc(Cl)c(Cl)c2)cc2cc(N)ccc21

Structure (SMILES) | inhibition at 50 µM (Aromatase [1]) [%] | Ratio [2] | CD [3] [µM] | IC50 (Aromatase [4]) [µM]
c1ccc(-c2nc3ccccc3[nH]2)cc1 | 7.64 | – | – | –
